Results published in ChEMBL document CHEMBL1155759, “New spirostanol steroids and steroidal saponins from roots and rhizomes of Dracaena angustifolia and their antiproliferative activity” (J Nat Prod, 2001).
pIC50: −log10 of the molar value. Counter-ions that a name gives are not always drawn.

Experiments:
Assay type in all cases: functional, cell-based
[1] = Antiproliferative activity against mouse B16-BL6 cells assessed as cell viability after 72 hrs by MTT assay; details: B16-BL6, 72 h
How it was run: (§1)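 MTT viability assay. HT-1080 and B-16 BL6 were kept in Eagle's MEM, colon 26-L5 in RPMI, all with 10% FCS, 0.1% NaHCO3 and 2 mM glutamine. 2500 cells/well were attached for 24 h at 37 °C, 5% CO2, then exposed 72 h to graded concentrations (DMSO stock, final DMSO <0.1%). MTT was added for 2 h, formazan read at 540 nm, and IC50 taken from means of four wells.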

[2] = system: HT-1080; assay: Antiproliferative activity against human HT1080 cells assessed as cell viability after 72 hrs by MTT assay; details: HT-1080, 72 h; how it was run: as §1
[3] = Antiproliferative activity against mouse Colon 26-L5 cells assessed as cell viability after 72 hrs by MTT assay

Row | SMILES | pIC50 [1] | pIC50 [2] | pIC50 [3]
1 | C=C1CC[C@@]2(OC1)O[C@H]1C[C@H]3[C@@H]4CC=C5C[C@@H](O)C[C@@H](O[C@@H]6OC[C@H](O)[C@H](O)[C@H]6O)[C@]5(C)[C@H]4CC[C@]3(C)[C@H]1[C@@H]2C | 4.32 | 4.40 | 4.11
2 | CC1CC[C@@]2(OC1)O[C@H]1C[C@@]3(O)[C@@H]4CC=C5C[C@@H](O)C[C@@H](O)[C@]5(C)[C@H]4CC[C@]3(C)[C@H]1[C@@H]2C (single isomer, unassigned) [NAMOGENIN B] | < 4.00 | < 4.00 | < 4.00
3 | C=C1CO[C@@]2(O[C@H]3C[C@H]4[C@@H]5CC=C6C[C@@H](O)C[C@@H](O[C@@H]7OC[C@H](O)[C@H](O)[C@H]7O[C@@H]7O[C@@H](C)[C@H](OC(C)=O)[C@@H](OC(C)=O)[C@H]7OC(C)=O)[C@]6(C)[C@H]5CC[C@]4(C)[C@H]3[C@@H]2C)[C@@H](O)[C@H]1O[C@@H]1O[C@H](C)[C@H](O)[C@H](O)[C@H]1O | 4.68 | 5.42 | 4.52
4 | C=C1CC[C@@]2(OC1)O[C@H]1C[C@H]3[C@@H]4CC=C5C[C@@H](O)C[C@@H](O[C@@H]6OC[C@H](O)[C@H](O)[C@H]6O[C@@H]6O[C@@H](C)[C@H](O)[C@@H](O)[C@H]6O)[C@]5(C)[C@H]4CC[C@]3(C)[C@H]1[C@@H]2C | 4.39 | 4.38 | 4.02
5 | C=C1CO[C@@]2(O[C@H]3C[C@H]4[C@@H]5CC=C6C[C@@H](O)C[C@@H](O[C@@H]7OC[C@H](O)[C@H](O[C@@H]8OC[C@@H](O)[C@H](OC(C)=O)[C@H]8O)[C@H]7O[C@@H]7O[C@@H](C)[C@H](OC(C)=O)[C@@H](OC(C)=O)[C@H]7OC(C)=O)[C@]6(C)[C@H]5CC[C@]4(C)[C@H]3[C@@H]2C)[C@@H](O)[C@H]1O[C@@H]1O[C@H](C)[C@H](O)[C@H](O)[C@H]1O [NAMONIN A] | 5.01 | 6.70 | 4.58
6 | C=C1CO[C@@]2(O[C@H]3C[C@H]4[C@@H]5CC=C6C[C@@H](O)C[C@@H](O[C@@H]7OC[C@H](O)[C@H](O)[C@H]7O[C@@H]7O[C@@H](C)[C@H](OC(C)=O)[C@@H](O)[C@H]7O)[C@]6(C)[C@H]5CC[C@]4(C)[C@H]3[C@@H]2C)[C@@H](O)[C@H]1O[C@@H]1O[C@H](C)[C@H](O)[C@H](O)[C@H]1O [NAMONIN D] | 4.37 | 4.67 | 4.01
7 | CC1CC[C@@]2(OC1)O[C@H]1C[C@@]3(O)[C@@H]4CC=C5C[C@@H](O)C[C@@H](O)[C@]5(C)[C@H]4CC[C@]3(C)[C@@]1(O)[C@@H]2C (mixture of isomers) [(25R,S)-NAMOGENIN A] | < 4.00 | < 4.00 | < 4.00
8 | C=C1CC[C@@]2(OC1)O[C@H]1C[C@@]3(O)[C@@H]4CC=C5C[C@@H](O)C[C@@H](O)[C@]5(C)[C@H]4CC[C@]3(C)[C@@]1(O)[C@@H]2C [NAMOGENIN C] | < 4.00 | < 4.00 | < 4.00
9 | COc1cccc2c1C(=O)c1c(O)c3c(c(O)c1C2=O)C[C@@](O)(C(=O)CO)C[C@@H]3O[C@H]1C[C@H](N)[C@H](O)[C@H](C)O1 [DOXORUBICIN HYDROCHLORIDE] | 6.70 | 6.70 | 
10 | CC(=O)O[C@H]1CO[C@@H](O[C@@H]2C[C@H](O)CC3=CC[C@H]4[C@@H]5C[C@@H]6OC(CC[C@@H](C)CO[C@@H]7O[C@H](CO)[C@@H](O)[C@H](O)[C@H]7O)=C(C)[C@@H]6[C@@]5(C)CC[C@@H]4[C@]32C)[C@H](O[C@@H]2O[C@@H](C)[C@H](O)[C@@H](O)[C@H]2O)[C@H]1O[C@@H]1OC[C@@H](O)[C@H](O)[C@H]1O [NAMONIN E] | < 4.00 | 4.66 | < 4.00
11 | C=C1CO[C@@]2(O[C@H]3C[C@H]4[C@@H]5CC=C6C[C@@H](O)C[C@@H](O[C@@H]7OC[C@H](O)[C@H](O[C@@H]8OC[C@@H](O)[C@H](O)[C@H]8O)[C@H]7O[C@@H]7O[C@@H](C)[C@H](OC(C)=O)[C@@H](OC(C)=O)[C@H]7OC(C)=O)[C@]6(C)[C@H]5CC[C@]4(C)[C@H]3[C@@H]2C)[C@@H](O)[C@H]1O[C@@H]1O[C@H](C)[C@H](O)[C@H](O)[C@H]1O | 4.92 | 6.22 | 4.66
12 | C=C1CO[C@@]2(O[C@H]3C[C@H]4[C@@H]5CC=C6C[C@@H](O)C[C@@H](O[C@@H]7OC[C@H](O)[C@H](O[C@@H]8OC[C@@H](O)[C@H](O)[C@H]8O)[C@H]7O[C@@H]7O[C@@H](C)[C@H](OC(C)=O)[C@@H](OC(C)=O)[C@H]7OC(C)=O)[C@]6(C)[C@H]5CC[C@]4(C)[C@H]3[C@@H]2C)[C@@H](O)[C@H]1O | 4.55 | 4.95 | 4.12
13 | C=C1CO[C@@]2(O[C@H]3C[C@H]4[C@@H]5CC=C6C[C@@H](O)C[C@@H](O[C@@H]7OC[C@H](O)[C@H](O[C@@H]8OC[C@@H](OC(C)=O)[C@H](O)[C@H]8O)[C@H]7O[C@@H]7O[C@@H](C)[C@H](OC(C)=O)[C@@H](OC(C)=O)[C@H]7OC(C)=O)[C@]6(C)[C@H]5CC[C@]4(C)[C@H]3[C@@H]2C)[C@@H](O)[C@H]1O[C@@H]1O[C@H](C)[C@H](O)[C@H](O)[C@H]1O [NAMONIN B] | 4.93 | 6.52 | 4.56
14 | C=C(CCC1=C(C)[C@H]2[C@H](C[C@H]3[C@@H]4CC=C5C[C@@H](O)C[C@@H](O[C@@H]6OC[C@H](O)[C@H](O)[C@H]6O[C@@H]6O[C@@H](C)[C@H](O)[C@@H](O)[C@H]6O)[C@]5(C)[C@H]4CC[C@@]32C)O1)CO[C@@H]1O[C@H](CO)[C@@H](O)[C@H](O)[C@H]1O | < 4.00 | < 4.00 | < 4.00
15 | O=c1[nH]cc(F)c(=O)[nH]1 [FLUOROURACIL] | 6.22 | 5.82 | 6.30
16 | C=C1CO[C@@]2(O[C@H]3C[C@H]4[C@@H]5CC=C6C[C@@H](O)C[C@@H](O[C@@H]7OC[C@H](O)[C@H](O)[C@H]7O[C@@H]7O[C@@H](C)[C@H](O)[C@@H](O)[C@H]7O)[C@]6(C)[C@H]5CC[C@]4(C)[C@H]3[C@@H]2C)[C@@H](O)[C@H]1O | 5.38 | 4.25 | 5.28
17 | C=C1CO[C@@]2(O[C@H]3C[C@H]4[C@@H]5CC=C6C[C@@H](O)C[C@@H](O[C@@H]7OC[C@H](O)[C@H](O)[C@H]7O[C@@H]7O[C@@H](C)[C@H](O)[C@@H](O)[C@H]7O)[C@]6(C)[C@H]5CC[C@]4(C)[C@H]3[C@@H]2C)[C@@H](O)[C@H]1O[C@@H]1O[C@H](C)[C@H](O)[C@H](O)[C@H]1O [NAMONIN C] | < 4.00 | 4.56 | < 4.00
